The values below come from ChEMBL document CHEMBL1157214, “Anti-HIV agents 45(1) and antitumor agents 205.(2) two new sesquiterpenes, leitneridanins A and B, and the cytotoxic and anti-HIV principles from Leitneria floridana” (J Nat Prod, 2000).

One data set concerns A549. Put plainly: Cytotoxicity against human A549 cells after 3 days by SRB assay. Type of data set: functional. The following applies: A549, 72 h, read-out: ED50 (the source's name). In a few lines: (§1)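 Human tumour lines from the Lineberger Comprehensive Cancer Center (UNC-CH). Selected samples were then run over a dose range in triplicate for three days. Growth was read by SRB absorbance at 562 nm. ED50 is the concentration giving a 50% fall in absorbance versus untreated cells.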
A general note: Sulforhodamine B stains cellular protein and so reports cell mass.

A further data set has as its system MCF7. Put plainly: Cytotoxicity against human MCF7 cells after 3 days by SRB assay. The format is functional. The following applies: MCF7, 72 h, read-out: ED50 (the source's name). In a few lines:
as §1

In data set [1] the test system is Human immunodeficiency virus. Put plainly: Inhibition of HIV replication in human H9 cells. The format is functional, organism-based. The conditions noted are these: Human immunodeficiency virus 1, H9.
The next data set relates to H9. Put plainly: Growth inhibition of human H9 cells. Type of data set: cell-based.
The subject of another data set is KB. Put plainly: Cytotoxicity against human KB cells after 3 days by SRB assay. Type of data set: functional. The following applies: 72 h, read-out: ED50 (the source's name). In outline: as §1
The test system of another data set is CAKI-1. Put plainly: Cytotoxicity against human CAKI1 cells after 3 days by SRB assay. The conditions noted are these: CAKI-1, 72 h, read-out: ED50 (the source's name). The format is functional. In a few lines:
as §1

The next data set relates to HCT-8. As to the kind of experiment: Cytotoxicity against human HCT8 cells after 3 days by SRB assay. The format is functional. The conditions noted are these: HCT-8, 72 h, read-out: ED50 (the source's name). In outline: as §1
Data set [2] can be described thus: Therapeutic index, ratio of IC50 for human H9 cells to EC50 for HIV. The format is cell-based. The conditions noted are these: read-out: Ratio IC50/EC50.
The subject of a further data set is SK-MEL-2. Put plainly: Cytotoxicity against human SK-MEL-2 cells after 3 days by SRB assay. The format is functional. The following applies: for EC50: Homo sapiens, SK-MEL-2, 72 h, read-out: ED50 (the source's name).

≈ marks a conversion by molar mass, not a printed value. Bounds are passed on as bounds.

By IC50 is commonly meant the concentration at which inhibition is half-maximal. A lower IC50 goes with greater potency in that assay.

On to `COc1cnc2ccc(=O)n3c4ccccc4c1c23`, for which the EC50 in the data set on A549 was found to be 4.3 µg/mL (≈ 17.2 µM); in the data set on MCF7, 13.5 µg/mL (≈ 53.9 µM); in [1], 0.256 µg/mL (≈ 1.02 µM); in the data set with KB it was 3.6 µg/mL (≈ 14.4 µM); in the data set with CAKI-1 it was 3.6 µg/mL (≈ 14.4 µM); with HCT-8, 3.6 µg/mL (≈ 14.4 µM). The EC50 in the data set on SK-MEL-2 is > 20 µg/mL. In the data set with H9, the IC50 is > 100 µg/mL. In addition, the selectivity ratio in data set [2] was > 391. In addition, the “inhibition (INH)” value with SK-MEL-2 was 46%.

As to `COc1cc2nccc3c4ccccc4n(c1=O)c23` [5-METHOXYCANTHINONE], the EC50 amounted to 3.1 µg/mL (≈ 12.4 µM) in the data set on A549; 5 µg/mL (≈ 20 µM) in the data set with MCF7; 2.9 µg/mL (≈ 11.6 µM) in the data set on KB; 4.4 µg/mL (≈ 17.6 µM) in the data set with CAKI-1; 2.5 µg/mL (≈ 9.99 µM) in the data set on HCT-8; 17 µg/mL (≈ 67.9 µM) with SK-MEL-2.

With `CC[C@](C)(OC(C)=O)C(=O)O[C@H]1C(=O)O[C@@H]2C[C@H]3C(C)=CC(=O)[C@@H](O)[C@]3(C)[C@H]3[C@@H](O)[C@H](O)[C@@]4(C)OC[C@]32[C@@H]14` [QUASSIMARIN], the EC50 in the data set on A549 amounted to 0.03 µg/mL (≈ 0.0559 µM); in the data set with MCF7 it was 0.006 µg/mL (≈ 0.0112 µM); in the data set with KB, 0.06 µg/mL (≈ 0.112 µM); in the data set on CAKI-1 it was 0.05 µg/mL (≈ 0.0932 µM); with HCT-8 it was 0.012 µg/mL (≈ 0.0224 µM); in the data set on SK-MEL-2, 0.05 µg/mL (≈ 0.0932 µM).

As for `CC[C@@H](C)C(=O)O[C@H]1C(=O)O[C@@H]2C[C@H]3C(C)=CC(=O)[C@@H](O)[C@]3(C)[C@H]3[C@@H](O)[C@H](O)[C@]4(C)OC[C@]32[C@@H]14` [SIMALIKALACTONE D], the EC50 in the data set with A549 was 0.04 µg/mL (≈ 0.0836 µM); in the data set on MCF7, 0.014 µg/mL (≈ 0.0293 µM); in the data set on KB it was 0.018 µg/mL (≈ 0.0376 µM); in the data set on CAKI-1, 0.26 µg/mL (≈ 0.543 µM); in the data set on HCT-8, 0.013 µg/mL (≈ 0.0272 µM); with SK-MEL-2, 0.13 µg/mL (≈ 0.272 µM).
